Results as given in ChEMBL document CHEMBL1123430, “Potential tumor- or organ-imaging agents. 26. Polyiodinated 2-substituted triacylglycerols as hepatographic agents” (J Med Chem, 1986).

What was measured:
Rattus norvegicus [1] = test: Distribution of radioactivity of radiolabeled compound in liver of female rats 30 minutes after intravenous administration; format: ADME, organism-based; settings: in vivo, 0.5 h
Rattus norvegicus [2] = test: Polyacrylamide Gel Electrophoresis (PAGE) analysis of rat plasma 30 min after intravenous administration of radiolabeled compound inlow density lipoprotein; format: functional, organism-based
How it was run: (§1)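 Gels were sectioned and counted in a γ counter. Radioactivity in each band (stacking gel, LDL, HDL, albumin, below albumin) is expressed as a percentage of the total radioactivity applied to the gel, ± SEM, n = 3-5.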

Rattus norvegicus [3] = test: Distribution of radioactivity of radiolabeled compound in blood of female rats 30 minutes after intravenous administration; format: ADME, organism-based; settings: in vivo, 0.5 h
Rattus norvegicus [4] = test: Polyacrylamide Gel Electrophoresis (PAGE) analysis of rat plasma 30 minutes after intravenous administration of radiolabeled in stacking gel; format: functional, organism-based; how it was run: as §1
Rattus norvegicus [5] = test: Percentage parent compound in rat liver 30 minutes after iv administration of the radiolabeled compound by thin-layer chromatography; format: functional
How it was run: (§2)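 Liver and plasma were taken at 5 or 30 min. Plasma was extracted by a modified Folch procedure, and liver was homogenized and extracted. Extracts were run on TLC in hexane/ethyl acetate (5:2) for esters or THF/hexane (1:1) for acids, with unlabeled compound as reference. Plates were cut into 1-cm strips and counted. Values are percent ± SEM, n = 3-5.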

Rattus norvegicus [6] = test: Percentage […]/CH3OH extract of the radiolabeled compound in rat plasma 30 minutes after iv administration; format: functional; how it was run: as §2
Rattus norvegicus [7] = test: Percentage parent compound in rat plasma 5 minutes after iv administration of the radiolabeled compound by thin-layer chromatography; format: functional; how it was run: as §2
Rattus norvegicus [8] = test: Polyacrylamide Gel Electrophoresis (PAGE) analysis of rat plasma 5 minutes after intravenous administration of radiolabeled compound in low-density lipoprotein; format: functional, organism-based
How it was run: (§3)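 ¹²⁵I-labeled compound, radioiodinated by exchange in a pivalic acid melt, solubilized in normal saline with Tween 20 and given iv to adult female Sprague–Dawley rats (200–250 g), 5–30 μCi/animal, 3–4 rats per time point. Plasma was run on polyacrylamide gels. Gels were sectioned and gamma counted. Radioactivity per band (stacking gel, LDL, HDL, albumin, below albumin) is given as % of total applied; mean ± SEM, n = 3-5.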

Rattus norvegicus [9] = test: Polyacrylamide Gel Electrophoresis (PAGE) analysis of rat plasma 5 min after intravenous administration of radiolabeled compound concentration of albumin; format: functional, organism-based; how it was run: as §1
Rattus norvegicus [10] = test: Distribution of radioactivity of radiolabeled compound in kidney of female rats 30 minutes after intravenous administration; format: ADME, organism-based; settings: in vivo, 0.5 h
Rattus norvegicus [11] = test: Distribution of radioactivity of radiolabeled compound in blood of female rats 5 minutes after intravenous administration; format: ADME, organism-based; settings: in vivo
Rattus norvegicus [12] = test: Percentage parent compound in rat liver 5 minutes after iv administration of the radiolabeled compound by thin-layer chromatography; format: functional; how it was run: as §2
Rattus norvegicus [13] = test: Distribution of radioactivity of radiolabeled compound in liver of female rats 5 minutes after intravenous administration; format: ADME, organism-based; settings: in vivo
Rattus norvegicus [14] = test: Percentage parent compound in rat plasma 30 minutes after iv administration of the radiolabeled compound by thin-layer chromatography; format: functional; how it was run: as §2
Rattus norvegicus [15] = test: Percentage […]/CH3OH extract of the radiolabeled compound in rat plasma 5 minutes after iv administration; format: functional; how it was run: as §2
Rattus norvegicus [16] = test: Polyacrylamide Gel Electrophoresis (PAGE) analysis of rat plasma 30 min after intravenous administration of radiolabeled compound at in high density; format: functional, organism-based; how it was run: as §1
Rattus norvegicus [17] = test: Polyacrylamide Gel Electrophoresis (PAGE) analysis of rat plasma 5 minutes after intravenous administration of radiolabeled compound at in high density lipoprotein; format: functional, organism-based; how it was run: as §3
Rattus norvegicus [18] = test: Percentage […]/CH3OH extract of the radiolabeled compound in rat liver 30 minutes after iv administration; format: functional; how it was run: as §2
Rattus norvegicus [19] = test: Polyacrylamide Gel Electrophoresis (PAGE) analysis of rat plasma 30 min after intravenous administration of radiolabeled compound ( below albumin); format: functional, organism-based; how it was run: as §1
Rattus norvegicus [20] = test: Distribution of radioactivity of radiolabeled compound in lung of female rats 5 minutes after intravenous administration at; format: ADME, organism-based; settings: in vivo
Rattus norvegicus [21] = test: Polyacrylamide Gel Electrophoresis (PAGE) analysis of rat plasma 5 minutes after intravenous administration of radiolabeled compound (below albumin ); format: functional, organism-based; how it was run: as §3
Rattus norvegicus [22] = test: Distribution of radioactivity of radiolabeled compound in kidney of female rats 5 minutes after intravenous administration; format: ADME, organism-based; settings: in vivo
Rattus norvegicus [23] = test: Polyacrylamide Gel Electrophoresis (PAGE) analysis of rat plasma 5 minutes after intravenous administration of radiolabeled compound in stacking gel; format: functional, organism-based; how it was run: as §3
Rattus norvegicus [24] = test: Polyacrylamide Gel Electrophoresis (PAGE) analysis of rat plasma 30 min after intravenous administration of radiolabeled compound in albumin; format: functional, organism-based; how it was run: as §1
Rattus norvegicus [25] = test: Distribution of radioactivity of radiolabeled compound in lung of female rats 30 minutes after intravenous administration; format: ADME, organism-based; settings: in vivo, 0.5 h
Rattus norvegicus [26] = test: Distribution of radioactivity of radiolabeled compound in heart of female rats 30 minutes after intravenous administration; format: ADME, organism-based; settings: in vivo, 0.5 h
Rattus norvegicus [27] = test: Percentage […]/CH3OH extract of the radiolabeled compound in rat liver 5 minutes after iv administration; format: functional; how it was run: as §2
Rattus norvegicus [28] = test: Distribution of radioactivity of radiolabeled compound in heart of female rats 5 minutes after intravenous administration; format: ADME, organism-based; settings: in vivo
Rattus norvegicus [29] = test: Polyacrylamide Gel Electrophoresis (PAGE) analysis of rat plasma 30 minutes after intravenous administration of radiolabeled compound in albumin; format: functional, organism-based; how it was run: as §1
Rattus norvegicus [30] = test: Polyacrylamide Gel Electrophoresis (PAGE) analysis of rat plasma 5 min after intravenous administration of radiolabeled compound in albumin; format: functional, organism-based; how it was run: as §1
Rattus norvegicus [31] = test: Percentage […]/CH3OH extract of the radiolabeled compound in rat plasma 5 minutes after iv administration (+/-SEM); format: functional; how it was run: as §2
Rattus norvegicus [32] = test: Percentage […]/CH3OH extract of the radiolabeled compound in rat plasma 30 minutes after iv administration (+/-SEM); format: functional; how it was run: as §2
Rattus norvegicus [33] = test: Polyacrylamide Gel Electrophoresis (PAGE) analysis of rat plasma after intravenous administration of radiolabeled compound concentration of below albumin […]; format: functional, organism-based; how it was run: as §3
Rattus norvegicus [34] = test: Polyacrylamide Gel Electrophoresis (PAGE) analysis of rat plasma 30 minutes after intravenous administration of radiolabeled compound in low-density lipoprotein; format: functional, organism-based; how it was run: as §1
Rattus norvegicus [35] = test: Polyacrylamide Gel Electrophoresis (PAGE) analysis of rat plasma 30 minutes after intravenous administration of radiolabeled compound in stacking gel; format: functional, organism-based; how it was run: as §1
Rattus norvegicus [36] = test: Percentage […]/CH3OH extract of the radiolabeled compound in rat liver 30 minutes after iv administration (+/-SEM); format: functional; how it was run: as §2
Rattus norvegicus [37] = test: Polyacrylamide Gel Electrophoresis (PAGE) analysis of rat plasma 30 minutes after intravenous administration of radiolabeled compound (below albumin); format: functional, organism-based; how it was run: as §1
Rattus norvegicus [38] = test: Polyacrylamide Gel Electrophoresis (PAGE) analysis of rat plasma 5 minutes after intravenous administration of radiolabeled compound in high density lipoprotein; format: functional, organism-based; how it was run: as §3
Rattus norvegicus [39] = test: Polyacrylamide Gel Electrophoresis (PAGE) analysis of rat plasma 5 minutes after intravenous administration of radiolabeled compound (below albumin); format: functional, organism-based; how it was run: as §3
Rattus norvegicus [40] = test: Percentage […]/CH3OH extract of the radiolabeled compound in rat liver 5 minutes after iv administration (+/-SEM); format: functional; how it was run: as §2
Rattus norvegicus [41] = test: Polyacrylamide Gel Electrophoresis (PAGE) analysis of rat plasma 30 minutes after intravenous administration of radiolabeled compound in high density lipoprotein; format: functional, organism-based; how it was run: as §1
Rattus norvegicus [42] = test: Distribution of radioactivity of radiolabeled compound in lung of female rats 5 minutes after intravenous administration; format: ADME, organism-based; settings: in vivo
Rattus norvegicus [43] = test: Polyacrylamide Gel Electrophoresis (PAGE) analysis of rat plasma 30 min after intravenous administration of radiolabeled compound (below albumin ); format: functional, organism-based; how it was run: as §1
Rattus norvegicus [44] = test: Distribution of radioactivity of radiolabeled compound in liver of female rats 5 minutes after intravenous administration at; format: ADME, organism-based; settings: in vivo
Rattus norvegicus [45] = test: Polyacrylamide Gel Electrophoresis (PAGE) analysis of rat plasma 30 min after intravenous administration of radiolabeled in low-density lipoprotein; format: functional, organism-based; how it was run: as §1
Rattus norvegicus [46] = test: Polyacrylamide Gel Electrophoresis (PAGE) analysis of rat plasma 5 minutes after intravenous administration of radiolabeled in stacking gel; format: functional, organism-based; how it was run: as §3
Rattus norvegicus [47] = test: Polyacrylamide Gel Electrophoresis (PAGE) analysis of rat plasma 30 min after intravenous administration of radiolabeled compound concentration of stacking gel; format: functional, organism-based; how it was run: as §1
Rattus norvegicus [48] = test: Polyacrylamide Gel Electrophoresis (PAGE) analysis of rat plasma 5 minutes after intravenous administration of radiolabeled in low-density lipoprotein; format: functional, organism-based; how it was run: as §3
Rattus norvegicus [49] = test: Polyacrylamide Gel Electrophoresis (PAGE) analysis of rat plasma 30 min after intravenous administration of radiolabeled compound at concentration of high density; format: functional, organism-based; how it was run: as §1

Dose (Rattus norvegicus [1]) [%] | Dose (Rattus norvegicus [3]) [%] | Dose (Rattus norvegicus [10]) [%] | Dose (Rattus norvegicus [11]) [%] | Dose (Rattus norvegicus [13]) [%] | Dose (Rattus norvegicus [22]) [%] | Dose (Rattus norvegicus [25]) [%] | Dose (Rattus norvegicus [26]) [%] | Dose (Rattus norvegicus [28]) [%] | Dose (Rattus norvegicus [42]) [%] | SMILES | Activity (Rattus norvegicus [5]) [%] | Activity (Rattus norvegicus [7]) [%] | Concentration (Rattus norvegicus [8]) [%] | Activity (Rattus norvegicus [12]) [%] | Activity (Rattus norvegicus [14]) [%] | Concentration (Rattus norvegicus [21]) | Concentration (Rattus norvegicus [23]) [%] | Concentration (Rattus norvegicus [24]) | Concentration (Rattus norvegicus [30]) | Concentration (Rattus norvegicus [38]) | also measured
5.22 | 1.12 | 1.21 | 2.5 | 6.62 | 0.59 | 1.84 | 0.7 | 0.73 |  | CCCCCCCCCCCCCCCC(=O)OCC(COC(=O)CCCCCCCCCCCCCCC)OC(=O)CCCCCCCCCCCc1c(I)cc(I)c(N)c1I | 42.9 | 43.2 | 26 | 46.4 | 34 | 3 | 6.9 | 48.9 |  |  | Concentration (Rattus norvegicus [2]): 9.7; Concentration (Rattus norvegicus [4]): 13.2; Activity (Rattus norvegicus [6]): 54.8%; Concentration (Rattus norvegicus [9]): 30.8; Activity (Rattus norvegicus [15]): 81.8%; Concentration (Rattus norvegicus [16]): 15.6%; Concentration (Rattus norvegicus [17]): 33.3%; Activity (Rattus norvegicus [18]): 61.2%; Concentration (Rattus norvegicus [19]): 12.5; Dose (Rattus norvegicus [20]): 1.73%; Activity (Rattus norvegicus [27]): 40.9%
1.22 | 3.23 | 1.65 | 5.99 | 1.74 | 1.18 | 0.93 | 2.43 | 1.34 | 1.2 | CCCCCCCCCCCCCCCC(=O)OCC(COC(=O)CCCCCCCCCCCCCCC)OC(=O)CCc1c(I)cc(I)c(N)c1I | 47.7 | 75.5 | 20.2 | 72.5 | 86.1 |  | 4.6 |  | 14.6 | 57.1 | Concentration (Rattus norvegicus [29]): 27; Activity (Rattus norvegicus [31]): 79.1%; Activity (Rattus norvegicus [32]): 69.4%; Concentration (Rattus norvegicus [33]): 69.4 [middle of 4 runs]; Concentration (Rattus norvegicus [34]): 15.7%; Concentration (Rattus norvegicus [35]): 4%; Activity (Rattus norvegicus [36]): 52.1%; Concentration (Rattus norvegicus [37]): 4.4; Concentration (Rattus norvegicus [39]): 2.4; Activity (Rattus norvegicus [40]): 68.4%; Concentration (Rattus norvegicus [41]): 48.9%
3.63 | 1.06 | 1.46 | 1.21 |  | 0.77 | 0.66 | 0.73 | 1.15 | 0.95 | Nc1c(I)cc(I)c(CCCCCCCCCCCC(=O)O)c1I |  |  |  |  |  | 4.8 |  | 54.4 | 84.6 | 8 | Concentration (Rattus norvegicus [43]): 26.3; Dose (Rattus norvegicus [44]): 6.96%; Concentration (Rattus norvegicus [45]): 3.8; Concentration (Rattus norvegicus [46]): 1.5%; Concentration (Rattus norvegicus [47]): 11.2; Concentration (Rattus norvegicus [48]): 1; Concentration (Rattus norvegicus [49]): 5.6
